Experimental data reported in ChEMBL document CHEMBL3414523, “FimH antagonists: bioisosteres to improve the in vitro and in vivo PK/PD profile” (J Med Chem, 2015).
Values after ≈ are worked out from the molar mass of the structure shown.

How the values were obtained:
[1] = physchem; details: octanol/water, pH 7.4
[2] = Apparent permeability across basolateral to apical side in human Caco2 cells by LC/MS analysis; details: Caco-2
[3] = Apparent permeability across apical to basolateral side in human Caco2 cells by LC/MS analysis; details: Caco-2
[4] = physchem; details: buffer, pH 7.4
[5] = Binding affinity to Escherichia coli recombinant 6-His-tagged FimH CRD expressed in Escherichia coli HM125 by isothermal titration calorimetry
[6] = Lipophilicity, log P of the compound; type: physicochemical; details: octanol/water
[7] = Displacement of fluorescently labeled 3'-chloro-N-(2-(3-(3',6'-dihydroxy-3-oxo-3H-spiro[isobenzofuran-1,9'-xanthene]-5-yl)thioureido)ethyl)-4'-((2R,3S,4S,5S,6R)-3,4,5-trihydroxy-6-(hydroxymethyl)tetrahydro-2H-pyran-2-yloxy)biphenyl-4-carboxamide from Escherichia coli recombinant 6-His-tagged FimH CRD expressed in Escherichia coli HM125 after 24 hrs by fluorescence polarization assay
Procedure, shortened: (§1)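 Competitive fluorescence polarization with His6-tagged FimH CRD (thrombin cleavage site) and fixed fluorescent reporter ligand, 24 h incubation to reach equilibrium; polarized excitation 485 nm, emission 528 nm on a plate reader. IC50 from four-parameter nonlinear least-squares fit, converted to KD by a modified Cheng–Prusoff equation accounting for ligand depletion.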

[8] = Plasma protein binding in human by equilibrium dialysis method; type: ADME, cell-free; details: read-out: PPB (converted)
[9] = physchem; details: buffer, pH 3
[10] = Dissociation constant, pKa of the compound by NMR spectroscopy; type: physicochemical
[11] = Half life in rat liver microsomes at 2 uM after 10 mins by LC/MS/MS analysis in presence of NADPH; type: ADME
[12] = Kinetic solubility of the compound at 0.1 to 0.5 mM at pH 6.51 after 15 hrs by UV/Vis spectrophotometry; type: physicochemical; details: buffer, read-out: Kinetic_solubility
[13] = Half life in rat liver microsomes at 2 uM after 10 mins by LC/MS/MS analysis
[14] = Displacement of n-heptyl 2-deoxy-alpha-D-mannopyranoside from Escherichia coli recombinant 6-His-tagged FimH CRD expressed in Escherichia coli HM125 after 20 mins by isothermal titration calorimetry
[15] = Cmax in urine of C3H/HeN mouse at 50 mg/kg, iv; type: ADME, organism-based; design: dose 50 mg/kg, route intravenous
[16] = Initial plasma concentration in C3H/HeN mouse at 50 mg/kg, iv; type: ADME, organism-based; design: dose 50 mg/kg, route intravenous
[17] = test system: Mus musculus; test: Half life in C3H/HeN mouse at 50 mg/kg, iv; type: ADME, organism-based; design: dose 50 mg/kg, route intravenous; details: in vivo
[18] = test system: Mus musculus; test: Volume of distribution in C3H/HeN mouse at 50 mg/kg, iv; type: ADME, organism-based; design: dose 50 mg/kg, route intravenous; details: in vivo
[19] = test system: Mus musculus; test: Total clearance in C3H/HeN mouse at 50 mg/kg, iv; type: ADME, organism-based; design: dose 50 mg/kg, route intravenous; details: in vivo
[20] = AUC (0 to infinity) in C3H/HeN mouse at 50 mg/kg, iv; type: ADME, organism-based; design: time infinity, dose 50 mg/kg, route intravenous; details: plasma
[21] = Kinetic solubility of the compound at 0.1 to 0.5 mM at pH 6.61 after 15 hrs by UV/Vis spectrophotometry; type: physicochemical; details: buffer, read-out: Kinetic_solubility
[22] = Effective permeability coefficient, log Pe after 16 hrs by PAMPA; type: ADME
[23] = Kinetic solubility of the compound at 0.1 to 0.5 mM at pH 3 to 7.4 after 15 hrs by UV/Vis spectrophotometry; type: physicochemical; details: buffer, read-out: Kinetic_solubility
[24] = Initial plasma concentration in C3H/HeN mouse at 0.625 mg/kg, iv; type: ADME, organism-based; design: dose 0.625 mg/kg, route intravenous
[25] = Cmax in urine of C3H/HeN mouse at 0.625 mg/kg, iv; type: ADME, organism-based; design: dose 0.625 mg/kg, route intravenous
[26] = test system: Escherichia coli; test: (§2) Antimicrobial activity against Escherichia coli UTI89 infected in C3H/HeN mouse urinary tract infection model assessed as bacterial load reduction in bladder at 10 mg/kg, po formulated with 5% DMSO in PBS containing 1% Tween 80 administered 40 mins prior to infection measured after 3 hrs relative to control; type: functional
[27] = AUC (0 to infinity) in C3H/HeN mouse at 0.625 mg/kg, iv; type: ADME, organism-based; design: time infinity, dose 0.625 mg/kg, route intravenous; details: plasma
[28] = test system: Mus musculus; test: Half life in C3H/HeN mouse at 0.625 mg/kg, iv; type: ADME, organism-based; design: dose 0.625 mg/kg, route intravenous; details: in vivo
[29] = test system: Escherichia coli; test: Antimicrobial activity against Escherichia coli UTI89 infected in C3H/HeN mouse urinary tract infection model assessed as bacterial load reduction in bladder at 1.25 mg/kg, po administered 40 mins prior to infection measured after 3 hrs (reference value: 6.6 log10 CFU); type: functional
[30] = test system: Escherichia coli; test: Inhibition of adhesion of Escherichia coli UTI89 clinical isolate to human 5637 cells assessed as MAC90 after 10 mins by flow cytometry; type: functional
[31] = test system: Mus musculus; test: Volume of distribution in C3H/HeN mouse at 0.625 mg/kg, iv; type: ADME, organism-based; design: dose 0.625 mg/kg, route intravenous; details: in vivo
[32] = test system: Escherichia coli; test: as §2, with “kidney” for “bladder”; type: functional
[33] = test system: Escherichia coli; test: Antimicrobial activity against Escherichia coli UTI89 infected in C3H/HeN mouse urinary tract infection model assessed as bacterial load reduction in kidney at 1.25 mg/kg, po administered 40 mins prior to infection measured after 3 hrs (reference value: 6 log10 CFU); type: functional
[34] = Total clearance in C3H/HeN mouse at 0.625 mg/kg, iv; type: ADME, organism-based; design: dose 0.625 mg/kg, route intravenous; details: in vivo
[35] = Binding affinity to Escherichia coli recombinant 6-His-tagged FimH CRD expressed in Escherichia coli HM125 after 24 hrs by competitive fluorescence polarization assay
Procedure, shortened: as §1

[36] = Kinetic solubility of the compound at 0.1 to 0.5 mM at pH 7.6 after 15 hrs by UV/Vis spectrophotometry; type: physicochemical; details: buffer, read-out: Kinetic_solubility

| Compound | logD at 2 h, 1 µM [1] | Papp B→A [2] | Papp A→B [3] | solubility kinetic at 15 h, 500 µM [4] | Kd [7] | fraction unbound [8] | half-life at 10 min, 2 µM ([13]; liver microsomes) | Kd [14] | other results |
| --- | --- | --- | --- | --- | --- | --- | --- | --- | --- |
| OC[C@H]1O[C@H](Oc2ccc(-c3ccccc3)cc2)[C@@H](O)[C@@H](O)[C@@H]1O | 2.1 | 19 ×10⁻⁶ cm/s | 10 ×10⁻⁶ cm/s | 21 µg/mL (≈ 63.2 µM) | 15.1 nM | 0.07 |  |  | Kd [5]: 17.7 nM; logP [6]: 2.1 |
| N#CNC(=O)c1ccc(-c2ccc(O[C@H]3O[C@H](CO)[C@@H](O)[C@H](O)[C@@H]3O)cc2)cc1 | -1.1 | 0.29 ×10⁻⁶ cm/s | 0.22 ×10⁻⁶ cm/s | > 150 µg/mL | 8.4 nM |  |  |  | solubility kinetic at 15 h, 500 µM [9]: > 150 µg/mL; pKa [10]: 2.5 |
| COC(=O)c1ccc(-c2ccc(O[C@H]3O[C@H](CO)[C@@H](O)[C@H](O)[C@@H]3O)cc2)cc1 | 2.14 |  | 4.23 ×10⁻⁶ cm/s |  | 3.6 nM |  |  |  | half-life at 2 µM [11]: 1 min; solubility kinetic at 15 h [12]: 33.8 µg/mL (≈ 86.6 µM) |
| CS(=O)(=O)c1ccc(-c2ccc(O[C@H]3O[C@H](CO)[C@@H](O)[C@H](O)[C@@H]3O)cc2)cc1 | 0.4 | 1.76 ×10⁻⁶ cm/s | 0.36 ×10⁻⁶ cm/s | 246 µg/mL (≈ 599 µM) | 1.7 nM | 0.01 | > 60 min | 3 nM |  |
| O=C(c1ccc(-c2ccc(O[C@H]3O[C@H](CO)[C@@H](O)[C@H](O)[C@@H]3O)cc2)cc1)N1CCOCC1 | 0.2 | 1.3 ×10⁻⁶ cm/s | 0.18 ×10⁻⁶ cm/s | > 250 µg/mL | 3 nM | 0.52 | > 60 min | 5 nM | Cmax [15]: 4610 µg/mL; C0 [16]: 110 µg/mL; t1/2 [17]: 24 min; Vz [18]: 28.3 mL; CL [19]: 49.4 mL/h; AUC(0-inf) [20]: 25300 ng·h/mL |
| O=C(O)c1ccc(-c2ccc(O[C@H]3O[C@H](CO)[C@@H](O)[C@H](O)[C@@H]3O)cc2)cc1 | < -1.5 |  |  |  | 17.9 nM |  | > 60 min |  | Cmax [15]: 300 µg/mL; C0 [16]: 40 µg/mL; solubility kinetic at 15 h [21]: > 3000 µg/mL; log Pe [22]: impermeable; t1/2 [17]: 19.8 min; Vz [18]: 25.2 mL; CL [19]: 53.1 mL/h; AUC(0-inf) [20]: 23500 ng·h/mL; Kd [5]: 15 nM |
| CCCCCCCO[C@H]1O[C@H](CO)[C@@H](O)[C@H](O)[C@@H]1O |  | 9.4 ×10⁻⁶ cm/s | 7 ×10⁻⁶ cm/s |  | 28.3 nM |  |  |  | solubility kinetic at 15 h [23]: > 3000 µg/mL; half-life at 10 min, 2 µM ([13]; microsomes): 13 min; Kd [5]: 28.9 nM |
| NC(=O)c1ccc(-c2ccc(O[C@H]3O[C@H](CO)[C@@H](O)[C@H](O)[C@@H]3O)cc2)cc1 | 0.5 | 0.61 ×10⁻⁶ cm/s | 0.12 ×10⁻⁶ cm/s | 12 µg/mL (≈ 32 µM) | 2.8 nM |  |  |  |  |
| CNC(=O)c1ccc(-c2ccc(O[C@H]3O[C@H](CO)[C@@H](O)[C@H](O)[C@@H]3O)cc2)cc1 | 0.8 | 0.87 ×10⁻⁶ cm/s | 1.1 ×10⁻⁶ cm/s | 122 µg/mL (≈ 313 µM) | 2.9 nM |  |  | 4.3 nM |  |
| OC[C@H]1O[C@H](Oc2ccc(-c3cc(F)c(O)c(F)c3)cc2)[C@@H](O)[C@@H](O)[C@@H]1O | 1.1 | 1.9 ×10⁻⁶ cm/s | 0.4 ×10⁻⁶ cm/s | > 150 µg/mL | 3.7 nM |  |  |  | pKa [10]: 6.5 |
| OC[C@H]1O[C@H](Oc2ccc(-c3ccc(-c4nnn[nH]4)cc3)cc2)[C@@H](O)[C@@H](O)[C@@H]1O |  |  |  |  | 5.7 nM |  |  |  | pKa [10]: 3.7 |
| N#Cc1ccc(-c2ccc(O[C@H]3O[C@H](CO)[C@@H](O)[C@H](O)[C@@H]3O)c(Cl)c2)cc1 | 2.1 | 22.1 ×10⁻⁶ cm/s | 2.2 ×10⁻⁶ cm/s | 192 µg/mL (≈ 490 µM) | < 1 nM | 0.11 | > 60 min | 1.3 nM | C0 [24]: 0.36 µg/mL; Cmax [25]: 10 µg/mL; log10cfu [26]: 2.68; AUC(0-inf) [27]: 70 ng·h/mL; t1/2 [28]: 10.2 min; log10cfu [29]: 1.78; Activity [30]: 0.094 µg/mL; Vz [31]: 52.8 mL; log10cfu [32]: 1.04; log10cfu [33]: 1.07; clearance [34]: 3.63 mL/min |
| O=C(NCCNC(=S)Nc1ccc2c(c1)C(=O)OC21c2ccc(O)cc2Oc2cc(O)ccc21)c1ccc(-c2ccc(O[C@H]3O[C@H](CO)[C@@H](O)[C@H](O)[C@@H]3O)c(Cl)c2)cc1 |  |  |  |  |  |  |  |  | Kd [35]: 1.7 nM |
| CNS(=O)(=O)c1ccc(-c2ccc(O[C@H]3O[C@H](CO)[C@@H](O)[C@H](O)[C@@H]3O)cc2)cc1 |  |  |  |  | 2.7 nM | < 0.01 | > 60 min | 3.5 nM | Cmax [15]: 387 µg/mL; C0 [16]: 152 µg/mL; t1/2 [17]: 114 min; Vz [18]: 19.5 mL; CL [19]: 7.1 mL/h; AUC(0-inf) [20]: 175000 ng·h/mL |
| N#Cc1ccc(-c2ccc(O[C@H]3O[C@H](CO)[C@@H](O)[C@H](O)[C@@H]3O)cc2)cc1 | 1.4 | 13.2 ×10⁻⁶ cm/s | 2 ×10⁻⁶ cm/s |  | 2 nM | 0.01 | > 60 min | 2.8 nM | solubility kinetic at 15 h [36]: 186 µg/mL (≈ 520 µM) |
| O=C(NCCOCCOCCNC(=S)Nc1ccc2c(c1)C(=O)OC21c2ccc(O)cc2Oc2cc(O)ccc21)c1ccc(-c2ccc(O[C@H]3O[C@H](CO)[C@@H](O)[C@H](O)[C@@H]3O)c(Cl)c2)cc1 |  |  |  |  |  |  |  |  | Kd [35]: 9.9 nM |
